This is an account of results in ChEMBL document CHEMBL1137754, “Inhibitors of potassium channels KV1.3 and IK-1 as immunosuppressants” (Bioorg Med Chem Lett, 2009).

Activity calls are given as the source filed them. No cut-off for these calls is given here.

The target in data set [1] is T1, Potassium voltage-gated channel subfamily A member 3 (Homo sapiens, UniProt P22001). The data set can be described thus: Inhibition of cloned Kv1.3 channel expressed in mammalian cells by whole cell patch clamp assay. The format is cell-based. In outline:
(§1)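 Whole-cell patch clamp recording, n ≥ 2 individual experiments per compound concentration using different cells. Dose–response curves used four or more concentrations.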
In general terms: In patch-clamp work, channel activity is measured electrically.

Data set [2] has as its target Intermediate conductance calcium-activated potassium channel protein 4 (Homo sapiens, UniProt O15554). The data set can be described thus: Inhibition of human cloned IK1 expressed in african green monkey COS7 cells by whole cell patch clamp assay. The format is cell-based, COS-7.
The test system of data set [3] is Mus musculus. The data set can be described thus: Antiinflammatory activity against oxazolone-induced delayed type hypersensitivity in mouse assessed as reduction in ear swelling at 1%, topically applied 30 mins post oxazolone challenge. The format is functional. Also on record: scale not given: the % may be the effect or the level left. In outline: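 Mouse DTH ear-swelling model with oxazolone sensitization and challenge. A single topical dose at 1% in ethanol–DMSO 4:1 was applied 30 min after challenge. The read-out was ear swelling relative to a vehicle-treated group. Protopic (0.1%) served as positive control. Values are means of n = 5 animals per group.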

Data set [4] concerns HaCaT. The data set can be described thus: Inhibition of human HaCaT cell proliferation after 48 hrs. Type of data set: functional, cell-based. An outline of the steps: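 HaCaT keratinocytes were seeded in KBM/10% FCS and held 24 h at 37 °C. Compounds diluted in KBM/FCS (final 1% DMSO) were added in triplicate and incubated 48 h.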
Data set [5] can be described thus: Cytotoxicity against human effector memory T cells of PBMC. Type of data set: cell-based, T-cell. The conditions noted are these: effector memory T cells from PBMC, read-out: LD50 (the source's name).
A short description of data set [6]: (§2) Cytotoxicity against human HaCaT cells. Type of data set: cell-based. The conditions noted are these: HaCaT cells, read-out: LD50 (the source's name).
In data set [7] the target is T1, Potassium voltage-gated channel subfamily A member 3. The data set can be described thus: Inhibition of cloned Kv1.3 channel expressed in mammalian cells at 2 uM by whole cell patch clamp assay. Type of data set: cell-based. In outline:
as §1

Data set [8] deals with PBMC. The data set can be described thus: Immunosuppressant activity in human effector memory T cells of PBMC assessed as inhibition of anti-CD3 antibody-induced cell proliferation by ELISA. The format is functional, cell-based. For orientation: ELISA stands for enzyme-linked immunosorbent assay.
The test system of data set [9] is PBMC. The data set can be described thus: Immunosuppressant activity in human effector memory T cells of PBMC assessed as inhibition of anti-CD3 antibody-induced cell proliferation by ELISA in presence of 5 uM Kv1.3-blocker PAP1. Type of data set: functional, cell-based. An outline of the steps: (§3)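 T_EM fraction of PBMCs stimulated with anti-CD3 antibody; proliferation dose–response curves for one channel blocker were run against a fixed background of a blocker of the other channel (IK-1 blocker, or 5 µM PAP-1 for Kv1.3). The read-out was EC50.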

Data set [10] in a line: Cytotoxicity against human effector memory T cells of PBMC up to 50 uM. The format is cell-based.
Data set [11] relates to HaCaT. The description is as §2. The format is cell-based. The conditions noted are these: hacat.
Data set [12] relates to HaCaT. Briefly: Cytotoxicity against human HaCaT cells up to 50 uM. Type of data set: cell-based.
For data set [13], the system named is PBMC. Briefly: Immunosuppressant activity in human effector memory T cells of PBMC assessed as inhibition of anti-CD3 antibody-induced cell proliferation by ELISA in presence of 5 uM IK1-blocker TRAM34. The format is functional, cell-based. An outline of the steps: as §3
The subject of data set [14] is PBMC. The data set can be described thus: Immunosuppressant activity in human effector memory T cells of PBMC assessed as inhibition of anti-CD3 antibody-induced cell proliferation by ELISA in presence of 5 uM IK1-blocker 5-(Toluene-4-sulfonyl)-5,6-dihydro-dibenzo[b,d]azepin-7-one. The format is functional, cell-based. An outline of the steps:
as §3

Data set [15] has as its system PBMC. The data set can be described thus: Immunosuppressant activity in human effector memory T cells of PBMC assessed as inhibition of anti-CD3 antibody-induced cell proliferation by ELISA in presence of 5 uM IK1-blocker 5-(4-Chloro-benzenesulfonyl)-5,6-dihydro-dibenzo[b,d]azepin-7-one. Type of data set: functional, cell-based. An outline of the steps:
as §3

Data set [16] concerns PBMC. The data set can be described thus: Immunosuppressant activity in human effector memory T cells of PBMC assessed as inhibition of anti-CD3 antibody-induced cell proliferation by ELISA in presence of 16.7 uM IK1-blocker 5-(4-Chloro-benzenesulfonyl)-5,6-dihydro-dibenzo[b,d]azepin-7-one. Type of data set: functional, cell-based. An outline of the steps:
as §3

Data set [17] has as its target T1, Potassium voltage-gated channel subfamily A member 3. Briefly: Inhibition of cloned Kv1.3 channel expressed in mammalian cells at 20 uM by whole cell patch clamp assay.
For data set [18] the target is unchanged. The data set can be described thus: Inhibition of cloned Kv1.3 channel expressed in mammalian cells at 20 uM by whole cell patch clamp assay. Type of data set: cell-based. In outline: as §1

T1 sequence (P22001 whole entry): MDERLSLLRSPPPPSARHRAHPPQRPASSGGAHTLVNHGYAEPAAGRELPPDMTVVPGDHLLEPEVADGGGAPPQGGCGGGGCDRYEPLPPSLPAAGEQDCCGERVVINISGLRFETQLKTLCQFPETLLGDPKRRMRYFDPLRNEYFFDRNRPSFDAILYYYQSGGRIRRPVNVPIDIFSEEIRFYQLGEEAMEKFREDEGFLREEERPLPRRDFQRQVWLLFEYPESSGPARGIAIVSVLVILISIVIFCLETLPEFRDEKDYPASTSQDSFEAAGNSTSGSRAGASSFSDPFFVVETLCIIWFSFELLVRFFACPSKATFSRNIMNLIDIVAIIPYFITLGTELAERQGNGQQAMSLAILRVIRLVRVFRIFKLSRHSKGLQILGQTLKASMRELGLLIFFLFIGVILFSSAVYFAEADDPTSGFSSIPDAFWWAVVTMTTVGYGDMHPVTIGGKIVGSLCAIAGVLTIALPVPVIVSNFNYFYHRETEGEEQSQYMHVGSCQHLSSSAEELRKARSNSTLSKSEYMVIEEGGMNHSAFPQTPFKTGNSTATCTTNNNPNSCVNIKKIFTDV
Chain of Intermediate conductance calcium-activated potassium channel protein 4 (O15554 whole entry): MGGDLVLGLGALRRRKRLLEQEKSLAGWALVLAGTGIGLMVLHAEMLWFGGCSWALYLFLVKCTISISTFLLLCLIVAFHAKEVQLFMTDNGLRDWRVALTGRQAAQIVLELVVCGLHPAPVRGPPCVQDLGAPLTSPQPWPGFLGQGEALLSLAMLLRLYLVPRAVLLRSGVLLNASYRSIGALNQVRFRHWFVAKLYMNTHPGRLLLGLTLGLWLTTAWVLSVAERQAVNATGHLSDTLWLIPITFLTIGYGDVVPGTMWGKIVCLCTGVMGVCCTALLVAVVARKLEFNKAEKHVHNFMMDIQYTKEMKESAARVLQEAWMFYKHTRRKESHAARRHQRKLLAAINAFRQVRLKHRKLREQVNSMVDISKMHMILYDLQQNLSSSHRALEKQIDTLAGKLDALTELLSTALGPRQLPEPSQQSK

As for `Cc1ccc(C(=O)N2CC(=O)c3ccccc3-c3ccccc32)cc1`, the concentration for half-maximal inhibition (IC50) worked out at 4 µM in [1] and 16 µM in data set [2].
On to `Clc1ccccc1C(c1ccccc1)(c1ccccc1)n1ccnc1` [CLOTRIMAZOLE], for which the Activity in data set [3] worked out at 20%. Further, in data set [1], the IC50 was 6 µM. Also, in data set [4], it took 15 µM to reach a half-maximal effect (EC50). In addition, the CC50 in [5] and in data set [6] was 40 µM each time.
`COc1cccc(C(=O)C2c3ccccc3-c3ccccc3N2C(=O)c2ccco2)c1` (configuration not stated) showed an inhibition in data set [7] of 30%.
In the case of `O=C(c1ccc[nH]1)C1c2ccccc2-c2ccccc2N1C(=O)c1ccco1` (configuration not stated), the inhibition in data set [7] worked out at 15%.
For the compound `Cc1ccc(S(=O)(=O)N2CC(=O)c3ccccc3-c3ccccc32)cc1`, the Activity in data set [3] is 20%; in data set [10], “Non-toxic”; in data set [11], “Non-toxic”; in [12] it was “Non-toxic”. Also, the figures for the IC50 in data set [1] and in data set [2] were 5.8 µM and 2.1 µM, respectively. Besides, the EC50 came out at 8.4 µM in data set [4] and 2.5 µM in [9]. In addition, in data set [8], the outcome was inactive.
In data set [1], `O=C1CN(S(=O)(=O)c2cccc(Cl)c2)c2ccccc2-c2ccccc21` gave a 50% inhibitory concentration (IC50) of 3.6 µM.
For the compound `CC(=O)N1c2ccccc2-c2ccccc2C1c1c[nH]c2ccccc12` (configuration not stated), the IC50 in [1] was found to be 5 µM.
Consider `COc1ccc(C(=O)C2c3ccccc3-c3ccccc3N2C(=O)c2ccco2)cc1` (configuration not stated), for which the inhibition in data set [7] amounted to 13%.
In the case of `Clc1ccccc1C(c1ccccc1)(c1ccccc1)n1cccn1`, half-maximal inhibition in data set [1] (IC50) required 5 µM. Besides, the figures for the EC50 in [4] and in data set [9] were 40 µM and 0.025 µM, respectively. For the same compound, in data set [8], the outcome was inactive.
With `O=c1ccc2c(OCCCCOc3ccccc3)c3ccoc3cc2o1`, in [2], the half-maximal inhibitory concentration (IC50) was 10 µM. Also, the half-maximal effective concentration (EC50) worked out at 25 µM in data set [8]; 0.43 µM in data set [13]; 0.4 µM in data set [14]; 1.2 µM in data set [15]; 0.5 µM in [16].
As to `CCCC(C)C(=O)N1c2ccccc2-c2ccccc2C1c1cccs1` (configuration not stated), in [1], the IC50 was less than 2 µM. The compound also gave an inhibition in data set [7] of 59%.
As for `O=C(c1cc(F)ccc1F)N1c2ccccc2-c2ccccc2C1c1cccs1` (configuration not stated), in [7], the inhibition is 27%.
Take `O=C1CN(S(=O)(=O)c2cccs2)c2ccccc2-c2ccccc21`: the IC50 in data set [1] was found to be 13 µM; in data set [2] it was 2.4 µM.
Turning to `O=c1[nH]c2ccccc2c2ccccc12`, the inhibition in data set [17] stood at 12%.
In the case of `O=c1c2ccccc2c2ccccc2n1CCn1cccc1`, the inhibition in [18] and in [17] was 57% in each case. In addition, in [4], a half-maximal response (EC50) required 2.3 µM.
Compound `O=C(c1ccc2c(c1)OCO2)C1c2ccccc2-c2ccccc2N1C(=O)c1ccco1` (configuration not stated) returned an inhibition in data set [7] of 8%.
Same read-out and setting: under `O=C(CCc1ccccc1)C1c2ccccc2-c2ccccc2N1C(=O)c1ccco1` (configuration not stated) stands 15%; under `O=C(CCC1CCCC1)C1c2ccccc2-c2ccccc2N1C(=O)c1ccco1` (configuration not stated), 11%.
In turn, `O=C1CN(S(=O)(=O)c2ccc([N+](=O)[O-])cc2)c2ccccc2-c2ccccc21` gave an IC50 in data set [1] greater than 10 µM.
`O=C(O)C(=O)C1c2ccccc2-c2ccccc2N1C(=O)c1ccco1` (configuration not stated): in data set [7], the inhibition turned out to be 41%.
With `O=C1CN(C(=O)c2cccc(Cl)c2)c2ccccc2-c2ccccc21`, the IC50 in data set [1] came to 3.4 µM; in data set [2], 1.3 µM.

As usually defined, the IC50 is the concentration that gives 50% inhibition. Usually EC50 stands for the concentration giving half of the maximal effect. One may read the inhibition as the relative decrease from the control value, in per cent.
